Experimental findings from ChEMBL document CHEMBL1152489, “Synthesis and biological evaluation of a novel series of 1,5-benzothiazepine derivatives as potential antimicrobial agents” (2009) are described below.

Assay [1] has as its system Escherichia coli. As to the kind of experiment: Antibacterial activity against Escherichia coli ATCC 44752 at 50 ug/disk after 24 hrs by disk diffusion method. It is filed as functional, organism-based. Put shortly:
(§1)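 Disk diffusion on media seeded with the organism. Sterile paper discs (6 mm) carried test compound dissolved in DMSO at 12.5, 50, 100 or 200 µg/disc. DMSO-only discs served as controls. Plates were incubated 24 h at 37 °C. The read-out is the growth-inhibition zone diameter in mm, averaged over three trials (±1 mm).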

In assay [2] the test system is Candida albicans. Briefly: Antifungal activity against Candida albicans ATCC 10231 at 200 ug/disk after 24 hrs by disk diffusion method. It is filed as functional. The note with it: for zone of inhibition at 200 µg/disc: ATCC 10231, 24 h, read-out: IZ. Put shortly: as §1
For orientation: Agar diffusion results depend on both activity and mobility in agar.

Assay [3] relates to Staphylococcus aureus. As to the kind of experiment: Antibacterial activity against Staphylococcus aureus ATCC 25923 at 50 ug/disk after 24 hrs by disk diffusion method. It is filed as functional. The note with it: for zone of inhibition at 50 µg/disc: ATCC 25923, 24 h, read-out: IZ. Put shortly:
as §1

Assay [4] deals with Staphylococcus aureus. Briefly: Antibacterial activity against Staphylococcus aureus ATCC 25923 at 200 ug/disk after 24 hrs by disk diffusion method. The note with it: for zone of inhibition at 200 µg/disc: ATCC 25923, 24 h, read-out: IZ. It is filed as functional. The gist of the method: as §1
Assay [5] deals with Escherichia coli. As to the kind of experiment: Antibacterial activity against Escherichia coli ATCC 44752 at 200 ug/disk after 24 hrs by disk diffusion method. It is filed as functional, organism-based. The gist of the method: as §1
The subject of assay [6] is Candida albicans. Briefly: Antifungal activity against Candida albicans ATCC 10231 at 50 ug/disk after 24 hrs by disk diffusion method. The note with it: for zone of inhibition at 50 µg/disc: ATCC 10231, 24 h, read-out: IZ. It is filed as functional. The gist of the method:
as §1

Assay [7] relates to Staphylococcus epidermidis. As to the kind of experiment: Antibacterial activity against Staphylococcus epidermidis ATCC 26069 at 50 ug/disk after 24 hrs by disk diffusion method. It is filed as functional. The note with it: for zone of inhibition at 50 µg/disc: ATCC 26069, 24 h, read-out: IZ. The gist of the method:
as §1

The subject of assay [8] is Staphylococcus epidermidis. As to the kind of experiment: Antibacterial activity against Staphylococcus epidermidis ATCC 26069 at 200 ug/disk after 24 hrs by disk diffusion method. It is filed as functional. The note with it: for zone of inhibition at 200 µg/disc: ATCC 26069, 24 h, read-out: IZ. Put shortly:
as §1

Assay [9] relates to Staphylococcus aureus. Briefly: Antibacterial activity against Staphylococcus aureus ATCC 25923 at 100 ug/disk after 24 hrs by disk diffusion method. It is filed as functional. Conditions: for zone of inhibition at 100 µg/disc: ATCC 25923, 24 h, read-out: IZ. Put shortly: as §1
The subject of assay [10] is Staphylococcus epidermidis. As to the kind of experiment: Antibacterial activity against Staphylococcus epidermidis ATCC 26069 at 100 ug/disk after 24 hrs by disk diffusion method. It is filed as functional. The note with it: for zone of inhibition at 100 µg/disc: ATCC 26069, 24 h, read-out: IZ. Put shortly:
as §1

The test system of assay [11] is Candida albicans. Briefly: Antifungal activity against Candida albicans ATCC 10231 at 100 ug/disk after 24 hrs by disk diffusion method. Conditions: for zone of inhibition at 100 µg/disc: ATCC 10231, 24 h, read-out: IZ. It is filed as functional. Put shortly: as §1
The test system of assay [12] is Escherichia coli. Briefly: Antibacterial activity against Escherichia coli ATCC 44752 at 100 ug/disk after 24 hrs by disk diffusion method. It is filed as functional, organism-based. The gist of the method: as §1

SMILES strings stand for the structures. Active and inactive are the calls of the source. The calls are words filed in the database; no cut-off is given here.

For the molecule `CCOC(=O)C1=C(C)Nc2ccccc2SC1c1ccc(F)cc1` (stereo unspecified), the “inhibition zone (IZ)” value in [1], in [2], in assay [3], in assay [4], in [5] and in [6] was “inactive” throughout. The “inhibition zone (IZ)” value in assay [7], in [8], in [9], in assay [10], in assay [11] and in [12] was “inactive” in each case.
`CC(=O)C1=C(C)Nc2cc(Cl)ccc2SC1c1ccccc1Cl` (stereo unspecified): the “inhibition zone (IZ)” value in assay [1], in [5] and in assay [12] was “inactive” throughout. Besides, the zone of inhibition at 200 µg/disc in assay [2] stood at 15 mm; in [4] it was 11 mm; in assay [8], 10 mm. For the same molecule, the zone of inhibition at 50 µg/disc in assay [3] was found to be 7 mm; in assay [6] it was 10 mm; in [7] it was 7 mm. For the same molecule, the zone of inhibition at 100 µg/disc came out at 8 mm in [9], 7 mm in assay [10] and 12 mm in [11].
Turning to `CCOC(=O)C1=C(C)Nc2ccccc2SC1c1ccccc1Cl` (stereo unspecified), the “inhibition zone (IZ)” value in assay [1], in [2], in assay [3], in assay [4], in assay [5] and in [6] was “inactive” in each case. For the same molecule, the “inhibition zone (IZ)” value in [7], in assay [8], in assay [9], in assay [10], in assay [11] and in [12] was “inactive” each time.
On to `CC(=O)C1=C(C)Nc2cc(Cl)ccc2SC1c1ccc(Cl)cc1` (stereo unspecified), for which the “inhibition zone (IZ)” value in [1], in assay [5] and in assay [12] was “inactive” throughout. For the same molecule, the results for the zone of inhibition at 200 µg/disc in [2], in assay [4] and in assay [8] were 13 mm, 10 mm and 10 mm, respectively. Besides, the zone of inhibition at 50 µg/disc in assay [3] came to 7 mm; in assay [6] it was 10 mm; in assay [7] it was 7 mm. For the same molecule, the zone of inhibition at 100 µg/disc was found to be 7.5 mm in assay [9], 7.5 mm in assay [10] and 11 mm in assay [11].
Consider `CC(=O)C1=C(C)Nc2ccccc2SC1c1ccccc1Cl` (stereo unspecified), for which the “inhibition zone (IZ)” value in assay [1], in assay [5] and in assay [12] was “inactive” in each case. Also, the zone of inhibition at 200 µg/disc in assay [2] worked out at 15 mm; in assay [4] it was 9 mm; in [8], 9 mm. The results for the zone of inhibition at 50 µg/disc in assay [3], in [6] and in assay [7] were 8 mm, 12 mm and 7.5 mm, respectively. The figures for the zone of inhibition at 100 µg/disc in assay [9], in assay [10] and in assay [11] were 8 mm, 7.5 mm and 15 mm, respectively.
Regarding `CC(=O)C1=C(C)Nc2cc(Cl)ccc2SC1c1ccc(Br)cc1` (stereo unspecified), the “inhibition zone (IZ)” value in [1], in assay [5] and in assay [12] was “inactive” each time. For the same molecule, the results for the zone of inhibition at 200 µg/disc in assay [2], in assay [4] and in assay [8] were 15 mm, 11 mm and 11 mm, respectively. Moreover, the zone of inhibition at 50 µg/disc in [3] stood at 9 mm; in assay [6], 10 mm; in assay [7] it was 9 mm. Moreover, the zone of inhibition at 100 µg/disc is 10 mm in assay [9], 10 mm in [10] and 11 mm in assay [11].
Turning to `CC(=O)C1=C(C)Nc2cc(Cl)ccc2SC1c1ccc([N+](=O)[O-])cc1` (stereo unspecified), the “inhibition zone (IZ)” value in assay [1], in assay [5] and in assay [12] was “inactive” in each case. In addition, the zone of inhibition at 200 µg/disc was 14 mm in [2], 11 mm in assay [4] and 11 mm in assay [8]. Also, the values for the zone of inhibition at 50 µg/disc in [3], in assay [6] and in [7] were 7 mm, 9 mm and 10 mm, respectively. Also, the results for the zone of inhibition at 100 µg/disc in assay [9], in [10] and in [11] were 7 mm, 11 mm and 11 mm, respectively.
Consider `CC(=O)C1=C(C)Nc2cc(Cl)ccc2SC1c1ccccc1` (stereo unspecified), for which the “inhibition zone (IZ)” value in assay [1], in assay [5] and in assay [12] was “inactive” each time. Also, the zone of inhibition at 200 µg/disc in assay [2] amounted to 13 mm; in assay [4] it was 10 mm; in assay [8], 11 mm. For the same molecule, the zone of inhibition at 50 µg/disc in [3], in [6] and in [7] was 7 mm each time. The figures for the zone of inhibition at 100 µg/disc in [9], in assay [10] and in assay [11] were 7 mm, 8 mm and 9 mm, respectively.
Turning to `CC(=O)C1=C(C)Nc2ccccc2SC1c1ccccc1` (stereo unspecified), the “inhibition zone (IZ)” value in assay [1], in assay [5], in assay [6], in assay [7] and in assay [12] was “inactive” in each case. The zone of inhibition at 200 µg/disc in [2] turned out to be 10 mm; in assay [4] it was 11 mm; in assay [8] it was 10 mm. Moreover, the zone of inhibition at 50 µg/disc in assay [3] is 6.5 mm. The results for the zone of inhibition at 100 µg/disc in [9], in assay [10] and in [11] were 8 mm, 7 mm and 7 mm, respectively.
With `CC(=O)C1=C(C)Nc2ccccc2SC1c1ccc(F)cc1` (stereo unspecified), the “inhibition zone (IZ)” value in assay [1], in assay [5] and in [12] was “inactive” each time. The zone of inhibition at 200 µg/disc is 20 mm in [2], 10 mm in assay [4] and 11 mm in assay [8]. In addition, the zone of inhibition at 50 µg/disc in assay [3] is 7 mm; in [6], 18 mm; in [7] it was 10 mm. In addition, the results for the zone of inhibition at 100 µg/disc in assay [9], in assay [10] and in assay [11] were 9 mm, 11 mm and 20 mm, respectively.
With `CC(=O)C1=C(C)Nc2cc(Cl)ccc2SC1c1ccc(Cl)cc1Cl` (stereo unspecified), the “inhibition zone (IZ)” value in [1], in assay [2], in assay [3], in assay [5], in assay [6] and in assay [7] was “inactive” throughout. Further, the “inhibition zone (IZ)” value in [8], in assay [10], in assay [11] and in assay [12] was “inactive” in each case. In addition, the zone of inhibition at 200 µg/disc in assay [4] is 10 mm. The zone of inhibition at 100 µg/disc in assay [9] worked out at 7 mm.
In the case of `CC(=O)C1=C(C)Nc2cc(Cl)ccc2SC1c1ccccc1[N+](=O)[O-]` (stereo unspecified), the “inhibition zone (IZ)” value in assay [1], in assay [2], in assay [5], in assay [6], in assay [11] and in assay [12] was “inactive” each time. In addition, the zone of inhibition at 50 µg/disc in assay [3] and in assay [7] was 7 mm each time. For the same molecule, the zone of inhibition at 200 µg/disc in assay [4] and in assay [8] was 8 mm in each case. The zone of inhibition at 100 µg/disc was 7 mm in assay [9] and 8 mm in assay [10].
With `CC(=O)C1=C(C)Nc2ccccc2SC1c1ccc(Cl)cc1Cl` (stereo unspecified), the “inhibition zone (IZ)” value in assay [1], in assay [5] and in assay [12] was “inactive” in each case. Also, the values for the zone of inhibition at 200 µg/disc in assay [2], in assay [4] and in assay [8] were 14 mm, 10 mm and 11 mm, respectively. For the same molecule, the zone of inhibition at 50 µg/disc in assay [3] was determined as 7 mm; in assay [6], 9 mm; in [7], 7 mm. The zone of inhibition at 100 µg/disc was 7 mm in assay [9], 8 mm in assay [10] and 10 mm in [11].
